From ChEMBL document CHEMBL1782043, “Synthesis and antileishmanial activity of novel 5-(5-nitrofuran-2-y1)-1,3,4-thiadiazoles with piperazinyl-linked benzamidine substituents” (Eur J Med Chem, 2011)
Activity calls are given as the source filed them. The rule behind the calls is not given here.

Legend:
Leishmania major [1] = experiment: Antileishmanial activity against promastigotes form of Leishmania major MRHO/IR/75/ER after 24 hrs by MTT assay; assay type: functional, organism-based
Outline: (§1)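 Log-phase promastigotes (2 × 10⁶/mL) were used, from a strain passaged in BALB/c mice. They were incubated with serial drug dilutions in phenol red-free RPMI 1640 with 10% FBS, 2 mM glutamine and antibiotics, pH ~7.2, at 25 °C for 24, 48 or 72 h. MTT (0.5 mg/mL) was then added for 4 h at 37 °C. Cells were pelleted and dissolved in DMSO, with absorbance read at 492 nm. Controls received medium plus DMSO. At least two independent experiments were run in triplicate. IC50 came from linear regression, as mean ± SD.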

[2] = Cytotoxicity against mouse peritoneal macrophages after 24 hrs by MTT assay; assay type: cell-based, Peritoneal macrophage cell
Outline: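 Peritoneal macrophages were seeded at 2 × 10⁵ cells/well and allowed to adhere. Medium was then replaced with a range of compound concentrations for 24 h at 37 °C in humidified 5% CO₂. Viability was read by MTT colorimetry. Two independent experiments were run in triplicate, and CC50 was obtained by linear regression.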

Leishmania major [3] = experiment: Antileishmanial activity against amastigotes form of Leishmania major MRHO/IR/75/ER infected in mouse peritoneal macrophage assessed as decrease in number of amastigotes per macrophage after 24 hrs; assay type: functional, organism-based
Outline: (§2)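 Mouse peritoneal macrophages (1 × 10⁶/well) were grown on glass coverslips in RPMI 1640 with 10% heat-inactivated FBS, 2 mM glutamine, penicillin and streptomycin. Non-adherent cells were washed off after 1 h. Stationary-phase promastigotes (2 × 10⁶/well, 3 per macrophage) were added for 2 h at 37 °C under CO₂. Free parasites were washed away, then drug medium was added for 24 h. Cells were methanol-fixed and Giemsa-stained, with 100 cells counted per well. Infectivity index = % infected macrophages × mean parasites per infected cell. Two experiment sets were run.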

[4] = Selectivity index, ratio of CC50 for mouse peritoneal macrophages to IC50 for promastigotes form of Leishmania major MRHO/IR/75/ER after 24 hrs by MTT assay; assay type: functional
Leishmania major [5] = experiment: Antileishmanial activity against amastigotes form of Leishmania major MRHO/IR/75/ER infected in mouse peritoneal macrophage assessed as decrease in infectivity index after 24 hrs; assay type: functional, organism-based; outline: as §2
Leishmania major [6] = experiment: Antileishmanial activity against amastigotes form of Leishmania major MRHO/IR/75/ER infected in mouse peritoneal macrophage assessed as decrease in macrophage infectivity after 24 hrs; assay type: functional, organism-based; outline: as §2
Leishmania major [7] = experiment: Antileishmanial activity against promastigotes form of Leishmania major MRHO/IR/75/ER after 72 hrs by MTT assay; assay type: functional, organism-based; outline: as §1
Leishmania major [8] = experiment: Antileishmanial activity against promastigotes form of Leishmania major MRHO/IR/75/ER after 48 hrs by MTT assay; assay type: functional, organism-based; outline: as §1

Structure (SMILES)	IC50 (Leishmania major [1]) [µM]	CC50 at 24 h [2] [µM]	Activity (Leishmania major [3])	Ratio CC50/IC50 [4]	Activity (Leishmania major [5])	Activity (Leishmania major [6])	IC50 (Leishmania major [7]) [µM]	IC50 (Leishmania major [8]) [µM]
O=[N+]([O-])c1ccc(-c2nnc(N3CCN(c4ccc(C5=NCCN5)cc4)CC3)s2)o1	> 200	–	–	–	–	–	–	–
N#Cc1ccc(N2CCN(c3nnc(-c4ccc([N+](=O)[O-])o4)s3)CC2)cc1	104	159	Active	1.53	Active	Active	32	86
Cl.N=C(c1ccc(N2CCN(c3nnc(-c4ccc([N+](=O)[O-])o4)s3)CC2)cc1)N1CCOCC1	93	55	–	0.59	–	–	4	88
Cl.N=C(N)c1ccc(N2CCN(c3nnc(-c4ccc([N+](=O)[O-])o4)s3)CC2)cc1	111	342	–	3.08	–	–	26	111
CCCNC(=N)c1ccc(N2CCN(c3nnc(-c4ccc([N+](=O)[O-])o4)s3)CC2)cc1.Cl	10	785	Active	78.5	Active	Active	0.08	5
CNC(=N)c1ccc(N2CCN(c3nnc(-c4ccc([N+](=O)[O-])o4)s3)CC2)cc1.Cl	23	223	Active	9.69	Active	Active	21	22
CCNC(=N)c1ccc(N2CCN(c3nnc(-c4ccc([N+](=O)[O-])o4)s3)CC2)cc1.Cl	33	337	Active	10.21	Active	Active	16	26
O=[N+]([O-])c1ccc(-c2nnc(N3CCN(c4ccc(C5=NCCCN5)cc4)CC3)s2)o1	> 200	–	–	–	–	–	–	–
CCCCNC(=N)c1ccc(N2CCN(c3nnc(-c4ccc([N+](=O)[O-])o4)s3)CC2)cc1.Cl	11	123	–	11.18	–	–	0.2	4
CCC(C)NC(=N)c1ccc(N2CCN(c3nnc(-c4ccc([N+](=O)[O-])o4)s3)CC2)cc1.Cl (centres undefined)	33	770	Active	23.33	Active	Active	13	18
Cl.N=C(NCC1CCCO1)c1ccc(N2CCN(c3nnc(-c4ccc([N+](=O)[O-])o4)s3)CC2)cc1 (centres undefined)	95	921	–	9.69	–	–	5	88
COc1ccc(CNC(=N)c2ccc(N3CCN(c4nnc(-c5ccc([N+](=O)[O-])o5)s4)CC3)cc2)cc1.Cl	80	69	Active	0.86	Active	Active	2	76
Cl.N=C(NCc1ccccc1)c1ccc(N2CCN(c3nnc(-c4ccc([N+](=O)[O-])o4)s3)CC2)cc1	9	546	Active	60.77	Active	Active	0.4	1.9
CCOC(=N)c1ccc(N2CCN(c3nnc(-c4ccc([N+](=O)[O-])o4)s3)CC2)cc1	48	–	Active	–	Active	Active	26	46
